Seven compounds from ChEMBL document CHEMBL3525918, “Utility of drug depletion-time profiles in isolated hepatocytes for accessing hepatic uptake clearance: identifying rate-limiting steps and role of passive processes” (Drug Metab Dispos, 2012) can be followed below.

SMILES strings stand for the structures.

Series [1] can be described thus: (§1) Apparent intrinsic clearance in Sprague-Dawley rat hepatocytes assessed per 10^6 cells at 0.1 to 10 uM up to 90 mins by media-loss method. It counts as ADME, cell-based, Hepatocyte. Particulars: Sprague-Dawley, read-out: CLH(app). A digest of the protocol: (§2)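 Freshly isolated rat hepatocytes (collagenase perfusion, >85% viable, three preparations), incubated with drug at final 0.1–10 µM at 37°C, 0.1–1 x 10^6 cells/mL, 0.5% methanol, alongside the whole-matrix assay. At time points up to 90 min the incubation was centrifuged 30 sec at 7000g, and the supernatant medium was snap-frozen and analysed by LC-MS/MS. Loss of drug from the medium was fitted mono- or biexponentially.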

Series [2] in a line: Apparent intrinsic clearance in Sprague-Dawley rat hepatocytes assessed per 10^6 cells at 0.1 to 10 uM up to 90 mins by conventional assay. Conditions: read-out: CLH(app). Type of series: ADME, cell-based, Hepatocyte. The procedure, abridged:
(§3)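 Fresh rat hepatocytes from collagenase perfusion (viability >85%), three independent preparations. Drug at final 0.1–10 µM in Williams' medium E, 0.5% methanol, preincubated 5 min at 37°C, then mixed with hepatocytes (final 0.1–1 x 10^6 cells/mL) and shaken at 37°C. Ten time points up to 90 min, terminated by snap-freezing the whole cell-plus-medium matrix. LC-MS/MS quantitation; mono- or biexponential depletion fit gives kdep.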

A short description of series [3]: Drug metabolism in Sprague-Dawley rat hepatocytes assessed per 10^6 cells at 0.1 to 10 uM up to 90 mins by conventional assay. It counts as ADME, cell-based, Hepatocyte. A digest of the protocol:
as §3

Series [4] in a line: Drug metabolism in Sprague-Dawley rat hepatocytes assessed per 10^6 cells at 0.1 to 10 uM up to 90 mins by media-loss method. It counts as ADME, cell-based, Hepatocyte. A digest of the protocol: as §2
A further series deals with Hepatocyte. The description is as §1. It counts as ADME, cell-based. Particulars: 1.5 h, 10 µM. A digest of the protocol:
as §2

Consider `CCOc1cc(CC(=O)N[C@@H](CC(C)C)c2ccccc2N2CCCCC2)ccc1C(=O)O` [REPAGLINIDE], for which the hepatocyte CLint at up to 10 µM in series [1] is 49.3 µL/min/1e6 cells; in series [2] it was 49.9 µL/min/1e6 cells.
Turning to `CC[C@H]1OC(=O)[C@H](C)[C@@H](O[C@H]2C[C@@](C)(OC)[C@@H](O)[C@H](C)O2)[C@H](C)[C@@H](O[C@@H]2O[C@H](C)C[C@H](N(C)C)[C@H]2O)[C@](C)(O)C[C@@H](C)C(=O)[C@H](C)[C@@H](O)[C@]1(C)O` [ERYTHROMYCIN], the Km at 1.5 h, up to 10 µM in series [3] was found to be 3.5 µM; in series [4] it was 5.5 µM. Moreover, the figures for the hepatocyte CLint at up to 10 µM in series [1] and in series [2] were 35 µL/min/1e6 cells and 26 µL/min/1e6 cells, respectively.
As for `CC(C)c1c(C(=O)Nc2ccccc2)c(-c2ccccc2)c(-c2ccc(F)cc2)n1CC[C@@H](O)C[C@@H](O)CC(=O)O` [ATORVASTATIN], the Km at 1.5 h, up to 10 µM in series [3] worked out at 1.3 µM; in series [4], 0.43 µM.
On to `CC(C)(C(=O)O)c1ccc(C(O)CCCN2CCC(C(O)(c3ccccc3)c3ccccc3)CC2)cc1` (stereo unspecified) [FEXOFENADINE], for which the Michaelis constant (Km) at 1.5 h, up to 10 µM in series [3] is 4.7 µM.
Regarding `O=C(O)C[C@H](O)C[C@H](O)/C=C/c1c(C2CC2)nc2ccccc2c1-c1ccc(F)cc1` [PITAVASTATIN], the “CLH(app)” value with Hepatocyte was determined as 1705 uL/min/10^6cells. For the same compound, in series [4], the Michaelis constant (Km) at 1.5 h, up to 10 µM came to 13 µM. The hepatocyte CLint at up to 10 µM in series [2] came to 7.1 µL/min/1e6 cells.
With `CC[C@H]1OC(=O)[C@H](C)[C@@H](O[C@H]2C[C@@](C)(OC)[C@@H](O)[C@H](C)O2)[C@H](C)[C@@H](O[C@@H]2O[C@H](C)C[C@H](N(C)C)[C@H]2O)[C@](C)(OC)C[C@@H](C)C(=O)[C@H](C)[C@@H](O)[C@]1(C)O` [CLARITHROMYCIN], the hepatocyte CLint at up to 10 µM came out at 68 µL/min/1e6 cells in series [1] and 46 µL/min/1e6 cells in series [2].
Consider `CC(C)c1nc(N(C)S(C)(=O)=O)nc(-c2ccc(F)cc2)c1/C=C/[C@@H](O)C[C@@H](O)CC(=O)O` [ROSUVASTATIN], for which the hepatocyte CLint at up to 10 µM stood at 1660 µL/min/1e6 cells in series [1] and 3.3 µL/min/1e6 cells in series [2].
